# Test results reported in ChEMBL document CHEMBL1770121 (Bioorg Med Chem, 2011).
# Experiments:
# HepG2 = assay: Antiproliferative activity against human HepG2 cells after 48 hrs by MTT assay; assay type: functional, cell-based; conditions: HepG2, 48 h
# Outline: (§1)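 Log-phase cells grown in RPMI 1640 with 10% FBS were seeded at 2 × 10⁴ cells/mL and left 24 h at 37 °C, 5% CO₂. […] After 48 h MTT was added and the formazan dissolved in 10% SDS–5% isobutyl alcohol–0.01 M HCl overnight at 37 °C. OD was read at 570 nm, three replicate wells per concentration.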
# A549 = assay: Antiproliferative activity against human A549 cells after 48 hrs by MTT assay; assay type: functional, cell-based; conditions: A549, 48 h; outline: as §1
# B16-F10 [1] = assay: Antiproliferative activity against mouse B16F10 cells after 48 hrs by MTT assay; assay type: functional, cell-based; conditions: B16-F10, 48 h; outline: as §1
# [2] = Inhibition of bovine brain tubulin polymerization after 20 mins by turbidimetry; parameters: species or system Bos taurus
# Outline: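 Varying concentrations were preincubated with 10 µM tubulin in glutamate buffer at 30 °C, then cooled to 0 °C. GTP was added and the mixtures moved to 0 °C cuvettes in a recording spectrophotometer. Assembly was followed by turbidity on warming to 30 °C.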
# B16-F10 [3] = assay: Cell cycle arrest in mouse B16F10 cells assessed as accumulation at G2/M phase at 1 ug/ml after 24 hrs by flow cytometry (Rbv = 12.27%); assay type: functional
# B16-F10 [4] = assay: Cell cycle arrest in mouse B16F10 cells assessed as accumulation at G2/M phase at 5 ug/ml after 24 hrs by flow cytometry (Rbv = 12.27%); assay type: functional
# B16-F10 [5] = assay: Cell cycle arrest in mouse B16F10 cells assessed as accumulation at Go/G1 phase at 1 ug/ml after 24 hrs by flow cytometry (Rbv = 66.15%); assay type: functional
# B16-F10 [6] = assay: Cell cycle arrest in mouse B16F10 cells assessed as accumulation at Go/G1 phase at 5 ug/ml after 24 hrs by flow cytometry (Rbv = 66.15%); assay type: functional
# B16-F10 [7] = assay: Cell cycle arrest in mouse B16F10 cells assessed as accumulation at S phase at 1 ug/ml after 24 hrs by flow cytometry (Rbv = 14.96%); assay type: functional
# B16-F10 [8] = assay: Cell cycle arrest in mouse B16F10 cells assessed as accumulation at S phase at 5 ug/ml after 24 hrs by flow cytometry (Rbv = 14.96%); assay type: functional
Compound,IC50 (HepG2),IC50 (A549),IC50 (B16-F10 [1]),IC50 [2],Activity (B16-F10 [3]),Activity (B16-F10 [4]),Activity (B16-F10 [5]),Activity (B16-F10 [6]),Activity (B16-F10 [7]),Activity (B16-F10 [8])
CCCCOc1ccc(C(=O)/C=C/c2c(/C=C/c3ccc(OC)cc3)cc(OC)cc2OC)cc1,12.9 µg/mL,8.7 µg/mL,5.3 µg/mL,94 µg/mL,–,–,–,–,–,–
CCCC(C)Oc1ccc(C(=O)/C=C/c2c(/C=C/c3ccc(OC)cc3)cc(OC)cc2OC)cc1 (configuration not stated),11.1 µg/mL,9.4 µg/mL,6.7 µg/mL,55 µg/mL,–,–,–,–,–,–
CCCCCCOc1ccc(C(=O)/C=C/c2c(/C=C/c3ccc(OC)cc3)cc(OC)cc2OC)cc1,16.2 µg/mL,8.4 µg/mL,10.4 µg/mL,131 µg/mL,–,–,–,–,–,–
CCCCCCCCCCCCOc1ccc(C(=O)/C=C/c2c(/C=C/c3ccc(OC)cc3)cc(OC)cc2OC)cc1,11.6 µg/mL,7.9 µg/mL,12.7 µg/mL,58 µg/mL,–,–,–,–,–,–
COc1ccc(/C=C/c2cc(OC)cc(OC)c2/C=C/C(=O)c2ccc(F)cc2)cc1,12.2 µg/mL,6.6 µg/mL,5.3 µg/mL,64 µg/mL,–,–,–,–,–,–
COc1ccc(/C=C/c2cc(OC)cc(OC)c2/C=C/C(=O)c2ccc(Cl)cc2)cc1,13.6 µg/mL,6.4 µg/mL,4.9 µg/mL,80 µg/mL,–,–,–,–,–,–
COc1ccc(/C=C/c2cc(OC)cc(OC)c2/C=C/C(=O)c2ccc(Br)cc2)cc1,12.9 µg/mL,8.3 µg/mL,6.5 µg/mL,72 µg/mL,–,–,–,–,–,–
COc1ccc(/C=C/c2cc(OC)cc(OC)c2/C=C/C(=O)c2cccc(Cl)c2)cc1,9.5 µg/mL,5.6 µg/mL,3.3 µg/mL,41 µg/mL,–,–,–,–,–,–
COc1ccc(/C=C/c2cc(OC)cc(OC)c2/C=C/C(=O)c2cccc(Br)c2)cc1,13 µg/mL,8.1 µg/mL,5.1 µg/mL,76 µg/mL,–,–,–,–,–,–
COc1ccc(/C=C/c2cc(OC)cc(OC)c2/C=C/C(=O)c2ccc(Cl)c(Cl)c2)cc1,10.8 µg/mL,5.9 µg/mL,7.5 µg/mL,47 µg/mL,–,–,–,–,–,–
COc1ccc(/C=C/c2cc(OC)cc(OC)c2/C=C/C(=O)c2ccc(C(F)(F)F)cc2)cc1,18.7 µg/mL,7.8 µg/mL,4.3 µg/mL,150 µg/mL,–,–,–,–,–,–
COc1ccc(/C=C/c2cc(OC)cc(OC)c2/C=C/C(=O)c2ccc(C)cc2)cc1,4.8 µg/mL,3.6 µg/mL,5.3 µg/mL,29 µg/mL,–,–,–,–,–,–
COc1ccc(/C=C/c2cc(OC)cc(OC)c2/C=C/C(=O)c2ccccc2C)cc1,5.3 µg/mL,5.9 µg/mL,6.1 µg/mL,42 µg/mL,–,–,–,–,–,–
COc1ccc(/C=C/c2cc(OC)cc(OC)c2/C=C/C(=O)c2ccc(C)cc2C)cc1,0.9 µg/mL,0.3 µg/mL,4 µg/mL,4.1 µg/mL,–,–,–,–,–,–
COc1ccc(/C=C/c2cc(OC)cc(OC)c2/C=C/C(=O)c2ccc(C)c(C)c2)cc1,0.2 µg/mL,0.1 µg/mL,1.4 µg/mL,2.6 µg/mL,31.5%,72.1%,39.65%,10.05%,13.99%,7.04%
COc1ccc(/C=C/c2cc(OC)cc(OC)c2/C=C/C(=O)c2ccc(N)cc2)cc1,7.5 µg/mL,3.8 µg/mL,2.8 µg/mL,36 µg/mL,–,–,–,–,–,–
CCN(CC)c1ccc(C(=O)/C=C/c2c(/C=C/c3ccc(OC)cc3)cc(OC)cc2OC)cc1,6.3 µg/mL,5.4 µg/mL,8.1 µg/mL,33 µg/mL,–,–,–,–,–,–
COc1ccc(/C=C/c2cc(OC)cc(OC)c2/C=C/C(=O)c2ccc(-c3ccccc3)cc2)cc1,10.5 µg/mL,4.6 µg/mL,10.6 µg/mL,44 µg/mL,–,–,–,–,–,–
COc1ccc(/C=C/c2cc(OC)cc(OC)c2/C=C/C(=O)c2ccc(N3CCOCC3)cc2)cc1,7.3 µg/mL,3.8 µg/mL,3.3 µg/mL,38 µg/mL,–,–,–,–,–,–
COc1ccc(/C=C/c2cc(OC)cc(OC)c2/C=C/C(=O)c2ccccc2)cc1,6.8 µg/mL,3.9 µg/mL,3.7 µg/mL,34 µg/mL,–,–,–,–,–,–
COc1ccc(/C=C/c2cc(OC)cc(OC)c2/C=C/C(=O)c2cccc(OC)c2)cc1,11.6 µg/mL,6.1 µg/mL,4.3 µg/mL,59 µg/mL,–,–,–,–,–,–
COc1ccc(/C=C/c2cc(OC)cc(OC)c2/C=C/C(=O)c2ccc(OC)cc2)cc1,4.9 µg/mL,4.5 µg/mL,5.8 µg/mL,43 µg/mL,–,–,–,–,–,–
CCOc1ccc(C(=O)/C=C/c2c(/C=C/c3ccc(OC)cc3)cc(OC)cc2OC)cc1,8 µg/mL,7.5 µg/mL,6.4 µg/mL,26 µg/mL,–,–,–,–,–,–
COc1cc2c(c(OC)c1OC)-c1ccc(OC)c(=O)cc1[C@@H](NC(C)=O)CC2 [COLCHICINE],0.23 µg/mL,0.12 µg/mL,0.5 µg/mL,–,90.46%,–,2.65%,–,2.29%,–
COc1ccc(/C=C\c2cc(OC)c(OC)c(OC)c2)cc1O [COMBRETASTATIN A4],0.19 µg/mL,0.09 µg/mL,0.4 µg/mL,0.7 µg/mL,–,–,–,–,–,–
Oc1ccc(/C=C/c2cc(O)cc(O)c2)cc1 [RESVERATROL],38.9 µg/mL,30.4 µg/mL,37.3 µg/mL,158 µg/mL,–,–,–,–,–,–
